From ChEMBL document CHEMBL4257585, “Structure-Activity Relationships of Photoswitchable Diarylethene-Based β-Hairpin Peptides as Membranolytic Antimicrobial and Anticancer Agents” (J Med Chem, 2018)
Values after ≈ are worked out from the molar mass of the structure shown.

Assays:
[1] = system: Escherichia coli; experiment: Antimicrobial activity against Escherichia coli DSM 1103 after 22 hrs by resazurin dye based spectrophotometry; assay type: functional; details: DSM 1103, 22 h
Method in brief: (§1)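 2-fold broth microdilution in Mueller–Hinton medium; peptide stocks 1024 μg/mL in 50% ethanol. Exponential-phase cultures diluted to OD550 0.2, then 1:100 (B. subtilis) or 1:1000 (E. coli), giving 5 × 10^5 CFU/mL per well. Incubated 22 h, 37 °C, static; then resazurin (0.2 mg/mL solution) added for 2 h at 37 °C, read visually and spectrophotometrically. Tested in both photoforms.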

[2] = Hemolytic activity against human RBC assessed as hemolysis after 30 mins by colorimetric method; assay type: ADME, cell-based, Erythrocyte; details: human red blood cells (erythrocytes)
Method in brief: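 Human erythrocytes washed twice in isotonic 172 mM Tris-HCl, pH 7.6; peptides dissolved in DMSO, diluted in buffer, two independent 10-step 2-fold series from 256 or 192 μg/mL. HC50 extrapolated as 50% hemolysis concentration.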

[3] = system: Bacillus subtilis; experiment: Antimicrobial activity against Bacillus subtilis DSM 347 after 22 hrs by resazurin dye based spectrophotometry; assay type: functional; details: DSM 347, 22 h; method in brief: as §1
[4] = Therapeutic index, ratio of HC50 for human RBC to MIC for Escherichia coli DSM 1103; assay type: toxicity; details: human red blood cells versus Escherichia coli DSM 1103
Method in brief: (§2)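 Ratio of HC50 (RBC) to HeLa IC50 or to MIC against B. subtilis or E. coli; values measured in mg/mL and recalculated to μM, 2-fold dilution without curve fitting, accuracy within a factor of 2.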

[5] = Selective ratio of HC50 for human RBC to IC50 for human HeLa cells; assay type: toxicity; details: human red blood cells versus HeLa cells; method in brief: as §2
[6] = system: HepG2; experiment: Cytotoxicity against human HepG2 cells assessed as reduction in cell viability after 24 hrs by MTT assay; assay type: functional, cell-based; details: HepG2, 24 h
Method in brief: (§3)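 Cells were grown in DMEM with 10% FBS, 2 mM L-glutamine and 40 μg/mL gentamicin, seeded at about 5 × 10^4 cells/mL, and allowed 24 h adaptation (37 °C, 5% CO2). Peptides were then added for 24 h as 2-fold dilutions (open 256–0.5, closed 512–1 μg/mL), closed form handled under dim light. MTT was given for 4 h, formazan dissolved in DMSO and read at 570 nm. Four repetitions; IC50 extrapolated from viability curves.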

[7] = Cytotoxicity against human doxorubicin-resistant MOR cells assessed as reduction in cell viability after 24 hrs by MTT assay; assay type: functional, cell-based; method in brief: as §3
[8] = system: MIA PaCa-2; experiment: Cytotoxicity against human MIAPaCa2 cells assessed as reduction in cell viability after 24 hrs by MTT assay; assay type: functional, cell-based; details: MIA PaCa-2, 24 h; method in brief: as §3
[9] = system: HeLa; experiment: Cytotoxicity against human HeLa cells assessed as reduction in cell viability after 24 hrs by MTT assay; assay type: functional, cell-based
Method in brief: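 HeLa cells seeded at about 5 × 10^4 cells/mL in DMEM with 10% FBS, 2 mM glutamine, gentamicin; 24 h adaptation (37 °C, 5% CO2), then 24 h peptide exposure. MTT 4 h, formazan in DMSO read at 570 nm. 2-fold series 256–0.5 (open) or 512–1 μg/mL (closed), four repetitions; IC50 extrapolated from killing curves. Closed form handled in dim light.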

[10] = system: MCF7; experiment: Cytotoxicity against human MCF7 cells assessed as reduction in cell viability after 24 hrs by MTT assay; assay type: functional, cell-based; details: MCF7, 24 h; method in brief: as §3
[11] = Cytotoxicity against human MOR cells assessed as reduction in cell viability after 24 hrs by MTT assay; assay type: functional, cell-based; method in brief: as §3
[12] = Therapeutic index, ratio of HC50 for human RBC to MIC for Bacillus subtilis DSM 347; assay type: toxicity; details: human red blood cells versus Bacillus subtilis DSM 347; method in brief: as §2

Structure (SMILES) | MIC [1] | HC50 at 0.5 h [2] | MIC [3] | selectivity ratio [4] | selectivity ratio [5] | IC50 [6] | IC50 [7] | IC50 [8] | IC50 [9] | IC50 [10] | IC50 [11] | selectivity ratio [12]
CC(C)[C@@H]1NC(=O)C2=CC3=C4CCCC4=C4C=C(S[C@]4(C)[C@@]3(C)S2)C(=O)[C@H]2CCCN2C(=O)[C@H](C(C)C)NC(=O)[C@H](CCCN)NC(=O)[C@H]([C@H](O)C(C)C)NC(=O)[C@@H]2CCCN2C(=O)[C@@H](Cc2ccccc2)NC(=O)[C@H](C(C)C)NC(=O)[C@H](CCCN)NC1=O | 100 µM (≈ 128 µg/mL) | 200 µM | 9 µM (≈ 11.5 µg/mL) | 2 | 1.3 | 100 µM | 100 µM | 150 µM | 150 µM | 150 µM | 150 µM | 21.3
Cc1sc2cc1C1=C(CCC1)c1cc(sc1C)C(=O)[C@H]1CCCN1C(=O)[C@H](C(C)C)NC(=O)[C@H](CCCN)NC(=O)[C@H]([C@H](O)C(C)C)NC(=O)[C@@H]1CCCN1C(=O)[C@@H](Cc1ccccc1)NC(=O)[C@H](C(C)C)NC(=O)[C@H](CCCN)NC(=O)[C@H](C(C)C)NC2=O | 50 µM (≈ 64.1 µg/mL) | 20 µM | 3 µM (≈ 3.85 µg/mL) | 0.4 | 2.2 | 5 µM | 5 µM | 6 µM | 9 µM | 6 µM | 5 µM | 6.7
